Measured values: ChEMBL document CHEMBL4811235, “Design, synthesis, biological evaluation and structure-activity relationship study of quinazolin-4(3H)-one derivatives as novel USP7 inhibitors” (Eur J Med Chem, 2021)
Each block holds one molecule with its values, some of them ahead of it. Calls of active or inactive are those of the source. The rule behind the calls is not given here.

Assays:
MGC-803 [1] = experiment: Cytotoxicity against human MGC-803 cells incubated for 4 hrs by MTT assay; assay type: functional, cell-based; details: for IC50: MGC-803, 4 h
Method in brief: (§1)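 MTT assay. Compounds were dissolved in DMSO and tested at […] in triplicate. Cells were incubated with MTT at 37 °C for 4 h, the medium was replaced with DMSO, and absorbance was read at 490 nm. IC50 values came from regression.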

[2] = target: T1, Ubiquitin carboxyl-terminal hydrolase 7 (Homo sapiens, UniProt Q93009); experiment: Inhibition of recombinant USP7 catalytic domain (unknown origin) using UbA10 as substrate incubated with substrate for 75 mins followed by compound addition and measured after 1 hr by TR-FRET assay relative to control; design: concentration or dose not given beside the values
Method in brief: (§2)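 TR-FRET deubiquitinase assay. The recombinant USP7 catalytic domain was mixed with compound (from 2.5 mM DMSO stocks) in 50 mM HEPES pH 7.5 with 0.01% Triton X-100 for 10 min at 25 °C. The substrate was GST- and biotin-tagged Ub-A10, incubated for 75 min at 37 °C. Streptavidin-d2/anti-GST-Eu detection reagents were then added for 1 h at 25 °C and the signal read at […]/em 665 nm. IC50 came from regression.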
Target sequence in this assay (Q93009 whole entry, looked up, the tested form may be a part): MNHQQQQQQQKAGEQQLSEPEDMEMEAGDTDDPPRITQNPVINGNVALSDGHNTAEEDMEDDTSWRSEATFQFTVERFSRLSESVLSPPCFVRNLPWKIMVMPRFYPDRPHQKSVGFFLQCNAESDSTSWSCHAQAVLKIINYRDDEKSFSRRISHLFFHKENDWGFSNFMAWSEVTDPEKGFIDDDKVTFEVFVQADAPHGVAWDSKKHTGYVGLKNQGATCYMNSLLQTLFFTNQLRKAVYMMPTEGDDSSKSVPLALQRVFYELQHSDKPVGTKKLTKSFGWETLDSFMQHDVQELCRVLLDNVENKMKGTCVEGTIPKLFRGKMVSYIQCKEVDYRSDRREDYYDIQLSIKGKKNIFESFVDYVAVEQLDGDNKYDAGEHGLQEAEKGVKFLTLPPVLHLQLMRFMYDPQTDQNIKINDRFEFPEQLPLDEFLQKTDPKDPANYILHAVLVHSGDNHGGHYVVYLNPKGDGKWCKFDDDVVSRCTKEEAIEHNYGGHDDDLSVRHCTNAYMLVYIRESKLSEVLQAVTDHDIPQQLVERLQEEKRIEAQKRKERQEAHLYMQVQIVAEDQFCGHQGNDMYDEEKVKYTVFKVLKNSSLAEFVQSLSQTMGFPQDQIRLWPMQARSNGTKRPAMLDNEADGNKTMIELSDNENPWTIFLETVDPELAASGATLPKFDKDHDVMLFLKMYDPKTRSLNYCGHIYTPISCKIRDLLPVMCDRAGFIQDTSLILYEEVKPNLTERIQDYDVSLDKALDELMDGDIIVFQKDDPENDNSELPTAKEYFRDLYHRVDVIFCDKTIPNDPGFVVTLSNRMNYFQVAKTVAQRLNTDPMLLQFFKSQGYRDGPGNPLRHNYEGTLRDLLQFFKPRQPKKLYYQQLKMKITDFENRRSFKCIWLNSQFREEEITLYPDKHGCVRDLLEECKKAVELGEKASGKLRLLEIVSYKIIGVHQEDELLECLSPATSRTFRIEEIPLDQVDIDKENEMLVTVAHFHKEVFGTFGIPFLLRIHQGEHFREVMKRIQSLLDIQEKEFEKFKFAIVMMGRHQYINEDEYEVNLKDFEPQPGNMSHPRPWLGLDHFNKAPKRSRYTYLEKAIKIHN

[3] = target: T1, Ubiquitin carboxyl-terminal hydrolase 7; experiment: Inhibition of recombinant USP7 catalytic domain (unknown origin) using UbA10 as substrate incubated with substrate for 75 mins followed by compound addition and measured after 1 hr by TR-FRET assay; method in brief: as §2
Target sequence in this assay (Q93009 whole entry, the tested form may be a part): as the sequence (Q93009 whole entry, looked up, the tested form may be a part) above

BGC-823 [4] = experiment: Cytotoxicity against human BGC-823 cells incubated for 4 hrs by MTT assay; assay type: functional, cell-based; method in brief: as §1
BGC-823 [5] = experiment: Cytotoxicity against human BGC-823 cells at 50 uM incubated for 4 hrs by MTT assay relative to control; assay type: functional
MGC-803 [6] = experiment: Inhibition of colony formation in human MGC-803 cells after 7 days by crystal violet staining based assay; assay type: functional, cell-based; details: time 7.0 day
Method in brief: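 Clonogenic assay: MGC-803 cells in log phase were seeded at 200 cells per well, allowed to attach for 12 h at 37 °C in 5% CO2, then exposed to the indicated concentrations or to DMSO for 7 days. Colonies were fixed with 4% paraformaldehyde and stained with 0.1% crystal violet for 15 min.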

MGC-803 [7] = experiment: Induction of cell cycle arrest in human MGC-803 cells assessed as accumulation of cells at G0/G1 phase incubated for 72 hrs by propidium iodide staining based flow cytometry; assay type: functional
Method in brief: (§3)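 Cell cycle: MGC-803 cells were treated with various compound concentrations for 72 h, harvested, washed in PBS at 4 °C, and stained with a commercial PI cell-cycle kit following its instructions. DNA content was analysed by flow cytometry.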

MGC-803 [8] = experiment: Induction of cell cycle arrest in human MGC-803 cells assessed as accumulation of cells at S phase incubated for 72 hrs by propidium iodide staining based flow cytometry; assay type: functional; method in brief: as §3
MGC-803 [9] = experiment: Cytotoxicity against human MGC-803 cells at 50 uM incubated for 4 hrs by MTT assay relative to control; assay type: functional
[10] = target: T1, Ubiquitin carboxyl-terminal hydrolase 7; experiment: Inhibition of USP7 in human MGC-803 cells assessed as decrease in MDM2 protein level by Western blot analysis; assay type: cell-based; details: time 0.5-7 hrs, TDE = time-dependent effect
Target sequence in this assay (Q93009 whole entry, looked up, the tested form may be a part): as above

[11] = target: T1, Ubiquitin carboxyl-terminal hydrolase 7; experiment: Inhibition of USP7 in human MGC-803 cells assessed as increase in p53 expression level at 2.5 to 10 uM by Western blot analysis; assay type: cell-based; details: dose 2.5-10 µM
Target sequence in this assay (Q93009 whole entry, looked up, the tested form may be a part): as above

[12] = target: T1, Ubiquitin carboxyl-terminal hydrolase 7; experiment: Inhibition of USP7 in human MGC-803 cells assessed as increase in p21 expression level at 2.5 to 10 uM by Western blot analysis; assay type: cell-based; details: dose 2.5-10 µM
Target sequence in this assay (Q93009 whole entry, looked up, the tested form may be a part): as above

[13] = target: T1, Ubiquitin carboxyl-terminal hydrolase 7; experiment: Binding affinity to recombinant USP7 (208 to 560 residues) (unknown origin) assessed as dissociation constant by biolayer interferometry
Target sequence in this assay (Q93009 whole entry, the tested form may be a part): as the sequence (Q93009 whole entry, looked up, the tested form may be a part) above

[14] = target: T1, Ubiquitin carboxyl-terminal hydrolase 7; experiment: Inhibition of N-terminal His-FLAG-tagged human USP7 (2 to 1102 residues) expressed in baculovirus infected Sf9 cells using Ub-AMC as substrate preincubated with enzyme for 40 mins followed by substrate addition for 30 mins by fluorescence plate reader analysis
Method in brief: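 USP7 activity with a commercial Ub-AMC inhibitor screening kit. Compound working solutions were made in 1X buffer containing 6.5 mM DTT. USP7 was added and preincubated for 40 min at 25 °C. Ub-AMC, diluted 800-fold, was added for 30 min at 25 °C. Fluorescence was read at ex 360/em 460 nm, and IC50 came from regression.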
Target sequence in this assay (Q93009 whole entry, the tested form may be a part): as the sequence (Q93009 whole entry, looked up, the tested form may be a part) above

[15] = target: T1, Ubiquitin carboxyl-terminal hydrolase 7; experiment: Inhibition of USP7 in human BGC-823 cells assessed as upregulation of p21 protein expression by Western blot analysis; assay type: cell-based
Target sequence in this assay (Q93009 whole entry, looked up, the tested form may be a part): as above

SMILES: O=C(c1cccc(Cl)c1Cl)N1CCC(O)(Cn2cnc3cc(Cl)ccc3c2=O)CC1
Activity (MGC-803 [1]): Active

SMILES: O=C(CCc1ccccc1)N1CCC(O)(Cn2cnc3cc(NCCN4CCCC4)ccc3c2=O)CC1
IC50 [3]: 4.86 µM | inhibition (MGC-803 [6]): Active | Activity (MGC-803 [7]): Active | Activity (MGC-803 [8]): Active | inhibition at 50 µM (MGC-803 [9]): 31% | inhibition at 50 µM (BGC-823 [5]): 28.4% | inhibition [10]: Tde | inhibition [11]: Active | inhibition [12]: Active | Kd [13]: 77 µM | IC50 [14]: 5050 nM

SMILES: O=C(c1ccc(O)cc1)N1CCC(O)(Cn2cnc3cc(Cl)ccc3c2=O)CC1
Activity (MGC-803 [1]): Active | Activity (BGC-823 [4]): Active

SMILES: COc1ccccc1CNc1ccc2c(=O)n(CC3(O)CCN(C(=O)CCc4ccccc4)CC3)cnc2c1
inhibition [2]: 45.9%

SMILES: O=C(COc1cccc2ccccc12)N1CCC(O)(Cn2cnc3cc(Cl)ccc3c2=O)CC1
inhibition [2]: 9.83% | Activity (MGC-803 [1]): Active | Activity (BGC-823 [4]): Active

SMILES: O=C(CCc1ccccc1)N1CCC(O)(Cn2cnc3cc(NCCN4CCCCC4)ccc3c2=O)CC1
IC50 [3]: 37 µM

SMILES: O=C(CCc1ccccc1)N1CCC(O)(Cn2cnc3cc(NCc4ccco4)ccc3c2=O)CC1
IC50 [3]: 9.8 µM

SMILES: O=C(c1ccccc1)N1CCC(O)(Cn2cnc3cc(Cl)ccc3c2=O)CC1
inhibition [2]: 18.6%

SMILES: O=C(Cc1cccc2ccccc12)N1CCC(O)(Cn2cnc3cc(Cl)ccc3c2=O)CC1
IC50 [3]: > 50 µM

SMILES: O=C(c1cccnc1)N1CCC(O)(Cn2cnc3cc(Cl)ccc3c2=O)CC1
IC50 [3]: > 50 µM | inhibition [2]: < 50%

SMILES: CC(CC(=O)N1CCC(O)(Cn2cnc3cc(Cl)ccc3c2=O)CC1)c1ccccc1 (stereo not given)
IC50 [3]: 6.79 µM

SMILES: CN(C)CCNc1ccc2c(=O)n(CC3(O)CCN(C(=O)CCc4ccccc4)CC3)cnc2c1
IC50 [3]: 5.98 µM | inhibition [15]: Dose-Dependent Effect

SMILES: O=C(c1ccccn1)N1CCC(O)(Cn2cnc3cc(Cl)ccc3c2=O)CC1
IC50 [3]: > 50 µM | inhibition [2]: < 50%

SMILES: CC(CC(=O)N1CCC(O)(Cn2cnc3cc(NCCN4CCCC4)ccc3c2=O)CC1)c1ccccc1 (stereo not given)
inhibition [15]: Dose-Dependent Effect

SMILES: O=C(CCc1ccccc1)N1CCC(O)(Cn2cnc3cc(NCCO)ccc3c2=O)CC1
IC50 [3]: 16.4 µM

SMILES: O=C(/C=C/c1ccccc1)N1CCC(O)(Cn2cnc3cc(Cl)ccc3c2=O)CC1
inhibition [2]: 32.6%

SMILES: Nc1cc(Cl)ccc1C(=O)N1CCC(O)(Cn2cnc3cc(Cl)ccc3c2=O)CC1
inhibition [2]: 46.5% | Activity (MGC-803 [1]): Active

SMILES: O=C(CCc1ccccc1)N1CCC(O)(Cn2cnc3cc(Cl)ccc3c2=O)CC1
IC50 [3]: 23.1 µM | Activity (MGC-803 [1]): inactive | Activity (BGC-823 [4]): inactive | inhibition at 50 µM (MGC-803 [9]): 31.4% | inhibition at 50 µM (BGC-823 [5]): 8.45%

Second part, led by results:

inhibition [2]: 49.9%
SMILES: O=C(CCc1ccccc1)N1CCC(O)(Cn2cnc3cc(NCc4ccc(Cl)cc4)ccc3c2=O)CC1

IC50 [3]: 15.3 µM
SMILES: O=C(CCc1ccccc1)N1CCC(O)(Cn2cnc3cc(NCCc4ccccc4)ccc3c2=O)CC1
IC50 (MGC-803 [1]): 32.1 µM | Activity (BGC-823 [4]): Active | inhibition at 50 µM (BGC-823 [5]): 54%

IC50 [3]: 46.3 µM
SMILES: Nc1cc(Br)ccc1C(=O)N1CCC(O)(Cn2cnc3cc(Cl)ccc3c2=O)CC1
IC50 (MGC-803 [1]): 30 µM | Activity (BGC-823 [4]): Active | inhibition at 50 µM (BGC-823 [5]): 52%

inhibition [2]: 0.8%
SMILES: Cc1ccc(S(=O)(=O)N2CCC(O)(Cn3cnc4cc(Cl)ccc4c3=O)CC2)cc1

IC50 [3]: 1.54 µM | inhibition [15]: Dose-Dependent Effect | IC50 [14]: 595 nM
SMILES: CC(CC(=O)N1CCC(O)(Cn2cnc3cc(NCCN(C)C)ccc3c2=O)CC1)c1ccccc1 (stereo not given)

IC50 [3]: > 50 µM | inhibition [2]: < 50%
SMILES: O=C(c1ccc[nH]1)N1CCC(O)(Cn2cnc3cc(Cl)ccc3c2=O)CC1

inhibition [2]: 49.1%
SMILES: O=C(CCc1ccccc1)N1CCC(O)(Cn2cnc3cc(NCc4ccccc4Cl)ccc3c2=O)CC1
IC50 (MGC-803 [1]): 29.7 µM | IC50 (BGC-823 [4]; BGC-823, 4 h): 43.1 µM | inhibition at 50 µM (MGC-803 [9]): 86.7% | inhibition at 50 µM (BGC-823 [5]): 58.2%

inhibition [2]: 42.2%
SMILES: O=C(c1cccc(Br)c1)N1CCC(O)(Cn2cnc3cc(Cl)ccc3c2=O)CC1

inhibition [2]: 58.3%
SMILES: O=C(c1ccc([N+](=O)[O-])cc1)N1CCC(O)(Cn2cnc3cc(Cl)ccc3c2=O)CC1

IC50 [3]: > 50 µM
SMILES: O=C(Cc1ccc(C(F)(F)F)cc1)N1CCC(O)(Cn2cnc3cc(Cl)ccc3c2=O)CC1

inhibition [2]: 4.29%
SMILES: O=C(c1ccccc1[N+](=O)[O-])N1CCC(O)(Cn2cnc3cc(Cl)ccc3c2=O)CC1

inhibition [2]: 22.7%
SMILES: O=C(COc1ccccc1)N1CCC(O)(Cn2cnc3cc(Cl)ccc3c2=O)CC1

IC50 [3]: 27.4 µM
SMILES: O=C(CCc1ccccc1)N1CCC(O)(Cn2cnc3cc(Br)ccc3c2=O)CC1
